Published values of several laboratories.
Lines come from different studies, so protocols differ.
Target: Tyrosine-protein kinase Fyn (FYN, Homo sapiens, UniProt P06241)

Compound	assay	setting	remaining binding
CC(C)CC(=O)N1CCc2nc(-c3ccc(Br)cc3)nc(N(C)Cc3ccccc3)c2C1	cell-free assay, competition with immobilised ligand	0.1 µM	100%
O=C(c1ccc(Nc2ncc(Cl)c(-c3cc4ccccc4s3)n2)cc1)N1CCC(N2CCCC2)CC1	binding, competition with immobilised ligand	1 µM	96%
CCOCCn1cc(C(=O)Nc2ccc(-n3nc(-c4cccnc4)cc3C(F)(F)F)cn2)ccc1=O	cell-free assay, competition with immobilised ligand	1 µM	53%
CCN1CCN(Cc2ccc(C(=O)Nc3ccc(C)c(Oc4ccc5c(c4)CC(=O)N5)c3)cc2C(F)(F)F)CC1	binding, competition with immobilised ligand	1 µM	90%
c1cnn2ncc(-c3ccnc(N4CCC45COC5)n3)c2c1	binding	1 µM	79%
O=C(NCCCN1CCOCC1)c1ccc(Nc2ncc(Cl)c(-c3ccc(Cl)s3)n2)cc1	binding, competition with immobilised ligand	1 µM	100%
Cn1cc(Cl)c2c(Oc3c(F)cc(Nc4cc(Cl)nc(N)n4)cc3F)ccnc21	cell-free assay, competition with immobilised ligand	0.1 µM	80%
c1cncc(-c2cccc(Nc3nccc(NC4CCCCC4)n3)c2)c1	binding, competition with immobilised ligand	10 µM	45%
CS(=O)(=O)NCC[C@H](NC(=O)c1cncc2c1cnn2-c1ccc(F)cc1)c1ccnc(S(C)(=O)=O)c1	cell-free assay, competition with immobilised ligand	1 µM	100%
Cc1cnn2ncc(-c3ccnc(N(C)C)n3)c2c1	binding	1 µM	98%
C=CC(=O)N1CCC(C(=O)NCC(=O)N2CCN(c3nc(-c4cnc(N)nc4C(F)F)nc(N4CCOCC4)n3)CC2)CC1	binding, competition with immobilised ligand	1 µM	100%
O=C(c1ccc(Nc2nccc(-c3cc4ccccc4s3)n2)cc1)N1CCC(N2CCCC2)CC1	binding, competition with immobilised ligand	1 µM	85%
CN(c1nccc(-c2cnn3ncccc23)n1)C1CC1	binding	1 µM	85%
O=C(NCc1ncc(C(F)(F)F)cc1Cl)c1ccc2c(c1)C1(CCS(=O)(=O)CC1)[C@H](C1CC1)N2S(=O)(=O)c1ccc(F)cc1	cell-free assay, competition with immobilised ligand	1 µM	100%
CC1CCCN1c1nccc(-c2cnn3ncccc23)n1 (centres unmarked)	binding	1 µM	69%
O=C(Nc1c[nH]nc1C(=O)NC1CCNCC1)c1cc(F)cc(F)c1	binding, competition with immobilised ligand	1 µM	100%
COc1ccnn2ncc(-c3ccnc(N(C)C)n3)c12	binding	1 µM	100%
COc1cnc(Nc2cccc(S(N)(=O)=O)c2)nc1N1CCN(c2ccccc2)C(=O)C1	binding, competition with immobilised ligand	1 µM	100%
NS(=O)(=O)c1cc(NC(=O)C2(c3ccccc3Cl)CC2)ccc1Oc1cccc(Cl)c1	cell-free assay, competition with immobilised ligand	1 µM	100%
C[C@H]1CCN(c2nccc(-c3cnn4ncccc34)n2)C1	binding	1 µM	100%
